# Marks after values point to notes of the source that are not given here.
# Assay: Treatment-emergent adverse events, tolerability
# Format: in vivo, healthy men
# Summary of the method: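 Healthy men received single oral tablet doses (part 1: 1–225 mg; part 2: 10, 50 mg) or placebo under double-blind randomisation. Treatment-emergent adverse events were recorded along with clinical laboratory tests, ECG, oral temperature, vital signs and physical examinations, through follow-up.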
compound,measurement,setting,value
"CC(C)(O)c1ccccc1-c1ccc2[nH]c(/C=C/c3ccc(C(F)(F)F)cc3)nc2c1 [JNJ-39439335, trans-2-(2-{2-[2-(4-Trifluoromethyl-phenyl)-vinyl]-1H-benzimidazol-5-yl}-phenyl)-propan-2-ol]",TEAE Burning sensation,"part 1, 30 mg (N = 5)",0 n (%)
same,TEAE Chills,"part 1, 30 mg (N = 5)",0 n (%)
same,TEAE Dizziness,"part 1, 30 mg (N = 5)",1 (20) n (%)
same,TEAE Dizziness postural,"part 1, 30 mg (N = 5)",0 n (%)
same,TEAE Dysgeusia,"part 1, 30 mg (N = 5)",1 (20) n (%)
same,TEAE Fatigue,"part 1, 30 mg (N = 5)",0 n (%)
same,TEAE Feeling cold,"part 1, 30 mg (N = 5)",5 (100) n (%)
same,TEAE Feeling hot,"part 1, 30 mg (N = 5)",4 (80) n (%)
same,TEAE Headache,"part 1, 30 mg (N = 5)",0 n (%)
same,TEAE Hematoma,"part 1, 30 mg (N = 5)",0 n (%)
same,TEAE Hyperhidrosis,"part 1, 30 mg (N = 5)",0 n (%)
same,TEAE Hypoesthesia,"part 1, 30 mg (N = 5)",0 n (%)
same,TEAE Hypogeusia,"part 1, 30 mg (N = 5)",0 n (%)
same,TEAE Nausea,"part 1, 30 mg (N = 5)",0 n (%)
same,TEAE Orthostatic hypotension,"part 1, 30 mg (N = 5)",1 (20) n (%)
same,TEAE Paresthesia,"part 1, 30 mg (N = 5)",0 n (%)
same,TEAE Pruritus,"part 1, 30 mg (N = 5)",0 n (%)
same,TEAE Pyrexia,"part 1, 30 mg (N = 5)",3 (60) n (%)
same,TEAE Rhinitis,"part 1, 30 mg (N = 5)",0 n (%)
same,TEAE Thermal burn,"part 1, 30 mg (N = 5)",1 (20) n (%)
same,TEAE Thermohypoesthesia,"part 1, 30 mg (N = 5)",3 (60) n (%)
same,Total no. participants with AEs,"part 1, 30 mg (N = 5)",5 (100) n (%)
same,TEAE Agusia,"part 1, 60 mg (N = 6)",0 n (%)
same,TEAE Back pain,"part 1, 60 mg (N = 6)",0 n (%)
same,TEAE Burning sensation,"part 1, 60 mg (N = 6)",0 n (%)
same,TEAE Chills,"part 1, 60 mg (N = 6)",0 n (%)
same,TEAE Dizziness,"part 1, 60 mg (N = 6)",0 n (%)
same,TEAE Dizziness postural,"part 1, 60 mg (N = 6)",0 n (%)
same,TEAE Dysgeusia,"part 1, 60 mg (N = 6)",1 (17) n (%)
same,TEAE Fatigue,"part 1, 60 mg (N = 6)",0 n (%)
same,TEAE Feeling cold,"part 1, 60 mg (N = 6)",4 (67) n (%)
same,TEAE Feeling hot,"part 1, 60 mg (N = 6)",1 (17) n (%)
same,TEAE Headache,"part 1, 60 mg (N = 6)",0 n (%)
same,TEAE Hematoma,"part 1, 60 mg (N = 6)",0 n (%)
same,TEAE Hyperhidrosis,"part 1, 60 mg (N = 6)",0 n (%)
same,TEAE Hypoesthesia,"part 1, 60 mg (N = 6)",1 (17) n (%)
same,TEAE Hypogeusia,"part 1, 60 mg (N = 6)",0 n (%)
same,TEAE Nausea,"part 1, 60 mg (N = 6)",1 (17) n (%)
same,TEAE Paresthesia,"part 1, 60 mg (N = 6)",0 n (%)
same,TEAE Pruritus,"part 1, 60 mg (N = 6)",0 n (%)
same,TEAE Pyrexia,"part 1, 60 mg (N = 6)",4 (67) n (%)
same,TEAE Rhinitis,"part 1, 60 mg (N = 6)",0 n (%)
same,TEAE Thermal burn,"part 1, 60 mg (N = 6)",0 n (%)
same,TEAE Thermohypoesthesia,"part 1, 60 mg (N = 6)",1 (17) n (%)
same,Total no. participants with AEs,"part 1, 60 mg (N = 6)",6 (100) n (%)
same,TEAE Agusia,"part 1, 120 mg (N = 6)",0 n (%)
same,TEAE Back pain,"part 1, 120 mg (N = 6)",0 n (%)
same,TEAE Burning sensation,"part 1, 120 mg (N = 6)",0 n (%)
same,TEAE Chills,"part 1, 120 mg (N = 6)",1 (17) n (%)
same,TEAE Dizziness,"part 1, 120 mg (N = 6)",1 (17) n (%)
same,TEAE Dizziness postural,"part 1, 120 mg (N = 6)",1 (17) n (%)
same,TEAE Dysgeusia,"part 1, 120 mg (N = 6)",0 n (%)
same,TEAE Fatigue,"part 1, 120 mg (N = 6)",1 (17) n (%)
same,TEAE Feeling cold,"part 1, 120 mg (N = 6)",1 (17) n (%)
same,TEAE Feeling hot,"part 1, 120 mg (N = 6)",1 (17) n (%)
same,TEAE Headache,"part 1, 120 mg (N = 6)",1 (17) n (%)
same,TEAE Hematoma,"part 1, 120 mg (N = 6)",1 (17) n (%)
same,TEAE Hyperhidrosis,"part 1, 120 mg (N = 6)",0 n (%)
same,TEAE Hypoesthesia,"part 1, 120 mg (N = 6)",1 (17) n (%)
same,TEAE Hypogeusia,"part 1, 120 mg (N = 6)",0 n (%)
same,TEAE Nausea,"part 1, 120 mg (N = 6)",1 (17) n (%)
same,TEAE Orthostatic hypotension,"part 1, 120 mg (N = 6)",0^a n (%)
same,TEAE Paresthesia,"part 1, 120 mg (N = 6)",0 n (%)
same,TEAE Pruritus,"part 1, 120 mg (N = 6)",1 (17) n (%)
same,TEAE Pyrexia,"part 1, 120 mg (N = 6)",4 (67) n (%)
same,TEAE Rhinitis,"part 1, 120 mg (N = 6)",0 n (%)
same,TEAE Thermal burn,"part 1, 120 mg (N = 6)",0 n (%)
same,TEAE Thermohypoesthesia,"part 1, 120 mg (N = 6)",4 (67) n (%)
same,Total no. participants with AEs,"part 1, 120 mg (N = 6)",6 (100) n (%)
same,TEAE Agusia,"part 1, 225 mg (N = 6)",2 (33) n (%)
same,TEAE Back pain,"part 1, 225 mg (N = 6)",0 n (%)
same,TEAE Burning sensation,"part 1, 225 mg (N = 6)",5 (83) n (%)
same,TEAE Chills,"part 1, 225 mg (N = 6)",1 (17) n (%)
same,TEAE Dizziness,"part 1, 225 mg (N = 6)",1 (17) n (%)
same,TEAE Dizziness postural,"part 1, 225 mg (N = 6)",0 n (%)
same,TEAE Dysgeusia,"part 1, 225 mg (N = 6)",0 n (%)
same,TEAE Fatigue,"part 1, 225 mg (N = 6)",0 n (%)
same,TEAE Feeling cold,"part 1, 225 mg (N = 6)",2 (33) n (%)
same,TEAE Feeling hot,"part 1, 225 mg (N = 6)",5 (83) n (%)
same,TEAE Headache,"part 1, 225 mg (N = 6)",2 (33) n (%)
same,TEAE Hematoma,"part 1, 225 mg (N = 6)",0 n (%)
same,TEAE Hyperhidrosis,"part 1, 225 mg (N = 6)",1 (17) n (%)
same,TEAE Hypoesthesia,"part 1, 225 mg (N = 6)",0 n (%)
same,TEAE Hypogeusia,"part 1, 225 mg (N = 6)",0 n (%)
same,TEAE Nausea,"part 1, 225 mg (N = 6)",0 n (%)
same,TEAE Orthostatic hypotension,"part 1, 225 mg (N = 6)",1 (17) n (%)
same,TEAE Paresthesia,"part 1, 225 mg (N = 6)",3 (50) n (%)
same,TEAE Pruritus,"part 1, 225 mg (N = 6)",1 (17) n (%)
same,TEAE Pyrexia,"part 1, 225 mg (N = 6)",3 (50) n (%)
same,TEAE Rhinitis,"part 1, 225 mg (N = 6)",0 n (%)
same,TEAE Thermal burn,"part 1, 225 mg (N = 6)",3 (50) n (%)
same,TEAE Thermohypoesthesia,"part 1, 225 mg (N = 6)",5 (83) n (%)
same,Total no. participants with AEs,"part 1, 225 mg (N = 6)",6 (100) n (%)
same,Participants with burning feeling (not physical burn),"part 1, 225-mg dose group",5 participants
same,Participants reporting at least 1 TEAE,"part 1, of 59 participants receiving JNJ-39439335",50 (85%) n (%)
same,Participants with minor or first-degree burns,"part 1, of the 89 participants who received JNJ-39439335 or placebo",4 participants
same,"Thermohypoesthesia, participants","part 1, participants receiving JNJ-39439335",23 (39%) n (%)
same,"Thermohypoesthesia, participants",part 2,70%
same,TEAE Disturbance in attention,"part 2, 10 mg (N = 19)",1 (5) n (%)
same,TEAE Dizziness,"part 2, 10 mg (N = 19)",0 n (%)
same,TEAE Dizziness postural,"part 2, 10 mg (N = 19)",0 n (%)
same,TEAE Dysgeusia,"part 2, 10 mg (N = 19)",4 (21) n (%)
same,TEAE Feeling cold,"part 2, 10 mg (N = 19)",9 (47) n (%)
same,TEAE Feeling hot,"part 2, 10 mg (N = 19)",6 (32) n (%)
same,TEAE Headache,"part 2, 10 mg (N = 19)",3 (16) n (%)
same,TEAE Hyperhidrosis,"part 2, 10 mg (N = 19)",2 (11) n (%)
same,TEAE Oropharyngeal pain,"part 2, 10 mg (N = 19)",1 (5) n (%)
same,TEAE Paresthesia,"part 2, 10 mg (N = 19)",7 (37) n (%)
same,TEAE Pyrexia,"part 2, 10 mg (N = 19)",8 (42) n (%)
same,TEAE Thermal burn,"part 2, 10 mg (N = 19)",0 n (%)
same,TEAE Thermohypoesthesia,"part 2, 10 mg (N = 19)",9 (47) n (%)
same,Total no. participants with AEs,"part 2, 10 mg (N = 19)",17 (89) n (%)
same,TEAE Disturbance in attention,"part 2, 50 mg (N = 20)",2 (10) n (%)
same,TEAE Dizziness,"part 2, 50 mg (N = 20)",2 (10) n (%)
same,TEAE Dizziness postural,"part 2, 50 mg (N = 20)",1 (5) n (%)
same,TEAE Dysgeusia,"part 2, 50 mg (N = 20)",5 (25) n (%)
same,TEAE Feeling cold,"part 2, 50 mg (N = 20)",9 (45) n (%)
same,TEAE Feeling hot,"part 2, 50 mg (N = 20)",8 (40) n (%)
same,TEAE Headache,"part 2, 50 mg (N = 20)",3 (15) n (%)
same,TEAE Hyperhidrosis,"part 2, 50 mg (N = 20)",2 (10) n (%)
same,TEAE Oropharyngeal pain,"part 2, 50 mg (N = 20)",1 (5) n (%)
same,TEAE Paresthesia,"part 2, 50 mg (N = 20)",9 (45) n (%)
same,TEAE Pyrexia,"part 2, 50 mg (N = 20)",11 (55) n (%)
same,TEAE Thermal burn,"part 2, 50 mg (N = 20)",2 (10) n (%)
same,TEAE Thermohypoesthesia,"part 2, 50 mg (N = 20)",12 (60) n (%)
same,Total no. participants with AEs,"part 2, 50 mg (N = 20)",19 (95) n (%)
same,Participants with minor burns of the mouth,"part 2, 50-mg dose",2 participants
same,TEAE Disturbance in attention,"part 2, Total (N = 20)",2 (10) n (%)
same,TEAE Dizziness,"part 2, Total (N = 20)",2 (10) n (%)
same,TEAE Dizziness postural,"part 2, Total (N = 20)",2 (10) n (%)
same,TEAE Dysgeusia,"part 2, Total (N = 20)",7 (35) n (%)
same,TEAE Feeling cold,"part 2, Total (N = 20)",13 (65) n (%)
same,TEAE Feeling hot,"part 2, Total (N = 20)",11 (55) n (%)
same,TEAE Headache,"part 2, Total (N = 20)",5 (25) n (%)
same,TEAE Hyperhidrosis,"part 2, Total (N = 20)",4 (20) n (%)
same,TEAE Oropharyngeal pain,"part 2, Total (N = 20)",2 (10) n (%)
same,TEAE Paresthesia,"part 2, Total (N = 20)",11 (55) n (%)
same,TEAE Pyrexia,"part 2, Total (N = 20)",12 (60) n (%)
same,TEAE Thermal burn,"part 2, Total (N = 20)",2 (10) n (%)
same,TEAE Thermohypoesthesia,"part 2, Total (N = 20)",14 (70) n (%)
same,Total no. participants with AEs,"part 2, Total (N = 20)",20 (100) n (%)
same,Severe adverse events / withdrawals because of an adverse event,parts 1 and 2,no severe adverse events reported
same,Tolerability,single oral doses up to 225 mg,well tolerated
